“And” between values parts separate entries of the source, which are not always exact repeats. Equal values may be shown once.
System: HEK-293T
Experiment: Multiplex assay against HEK293T
Assay type: toxicity, cell-based
Details: human, number of replicates 2
How it was run: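 Live cells were stained at seeding with Hoechst33342, BioTracker Green Microtubule Cytoskeleton Dye, MitoTracker Red and Annexin V Alexa Fluor 680, then imaged on a CQ1 microscope at 37°C and 5% CO2 after compound addition. CellPathfinder machine-learning gating split cells into Hoechst high-intensity objects or normal cells. Normal cells were split into healthy, pyknosed or fragmented nuclei, and pyknosed cells into mitotic or apoptotic. Tubulin, mitochondrial-mass and membrane-permeability phenotypes are per cents of healthy-nucleus cells.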

[1] = 12 h, 1 µM, compound concentration 1 uM
[2] = 12 h, 10 µM, compound concentration 10 uM
[3] = 24 h, 1 µM, compound concentration 1 uM
[4] = 24 h, 10 µM, compound concentration 10 uM
[5] = 48 h, 1 µM, compound concentration 1 uM
[6] = 48 h, 10 µM, compound concentration 10 uM

CCNc1ccc(-c2nn(-c3ccccc3C)c3c2C(C)Cc2nc(NC(=O)OC)sc2-3)cn1.O=C(O)C(F)(F)F (configuration not stated)
Population Apoptotic (%) [1]: 69% and 60%
Population Fragmented Nuclei (%) [1]: 4% and 5%
Population Healthy Nuclei (%) [1]: 86% and 81%
Population Hoechst High Intensity Objects (%) [1]: 11% and 12%
Population Membrane Permeable-Phenotype (%) [1]: 2%
Population Mitochondria Different-Phenotype (%) [1]: 45% and 38%
Population Mitotic Cells (%) [1]: 30% and 39%
Population Normal (%) [1]: 88% and 87%
Population Pyknosed Nuclei (%) [1]: 8% and 13%
Population Tubulin-Different-Phenotype (%) [1]: 74% and 65%
Total Cell Count [1]: 430 and 487
Population Apoptotic (%) [2]: 73% and 72%
Population Fragmented Nuclei (%) [2]: 3% and 4%
Population Healthy Nuclei (%) [2]: 85% and 79%
Population Hoechst High Intensity Objects (%) [2]: 10%
Population Membrane Permeable-Phenotype (%) [2]: 3%
Population Mitochondria Different-Phenotype (%) [2]: 74% and 79%
Population Mitotic Cells (%) [2]: 26% and 27%
Population Normal (%) [2]: 89%
Population Pyknosed Nuclei (%) [2]: 10% and 16%
Population Tubulin-Different-Phenotype (%) [2]: 94% and 96%
Total Cell Count [2]: 308 and 225
Population Apoptotic (%) [3]: 58% and 82%
Population Fragmented Nuclei (%) [3]: 5%
Population Healthy Nuclei (%) [3]: 82% and 81%
Population Hoechst High Intensity Objects (%) [3]: 26% and 16%
Population Membrane Permeable-Phenotype (%) [3]: 0%
Population Mitochondria Different-Phenotype (%) [3]: 44% and 63%
Population Mitotic Cells (%) [3]: 41% and 17%
Population Normal (%) [3]: 73% and 83%
Population Pyknosed Nuclei (%) [3]: 11% and 12%
Population Tubulin-Different-Phenotype (%) [3]: 72% and 85%
Total Cell Count [3]: 409 and 322
Population Apoptotic (%) [4]: 54% and 66%
Population Fragmented Nuclei (%) [4]: 6% and 5%
Population Healthy Nuclei (%) [4]: 76% and 74%
Population Hoechst High Intensity Objects (%) [4]: 13% and 16%
Population Membrane Permeable-Phenotype (%) [4]: 1%
Population Mitochondria Different-Phenotype (%) [4]: 86% and 85%
Population Mitotic Cells (%) [4]: 45% and 33%
Population Normal (%) [4]: 86% and 83%
Population Pyknosed Nuclei (%) [4]: 16% and 19%
Population Tubulin-Different-Phenotype (%) [4]: 89% and 95%
Total Cell Count [4]: 234 and 199
Population Apoptotic (%) [5]: 75% and 85%
Population Fragmented Nuclei (%) [5]: 11%
Population Healthy Nuclei (%) [5]: 69% and 74%
Population Hoechst High Intensity Objects (%) [5]: 28% and 29%
Population Membrane Permeable-Phenotype (%) [5]: 0%
Population Mitochondria Different-Phenotype (%) [5]: 43% and 50%
Population Mitotic Cells (%) [5]: 24% and 14%
Population Normal (%) [5]: 71% and 70%
Population Pyknosed Nuclei (%) [5]: 19% and 14%
Population Tubulin-Different-Phenotype (%) [5]: 75% and 80%
Total Cell Count [5]: 418 and 399
Population Apoptotic (%) [6]: 73% and 66%
Population Fragmented Nuclei (%) [6]: 5% and 3%
Population Healthy Nuclei (%) [6]: 86% and 81%
Population Hoechst High Intensity Objects (%) [6]: 19% and 13%
Population Membrane Permeable-Phenotype (%) [6]: 2% and 1%
Population Mitochondria Different-Phenotype (%) [6]: 83% and 80%
Population Mitotic Cells (%) [6]: 26% and 33%
Population Normal (%) [6]: 80% and 86%
Population Pyknosed Nuclei (%) [6]: 7% and 15%
Population Tubulin-Different-Phenotype (%) [6]: 89% and 93%
Total Cell Count [6]: 239 and 207

COc1ncc(-c2cc(-c3ncc(CN4C[C@@H](C)O[C@@H](C)C4)o3)c3cn[nH]c3c2)cc1NS(C)(=O)=O
Population Apoptotic (%) [1]: 48% and 56%
Population Fragmented Nuclei (%) [1]: 3% and 2%
Population Healthy Nuclei (%) [1]: 86% and 81%
Population Hoechst High Intensity Objects (%) [1]: 10%
Population Membrane Permeable-Phenotype (%) [1]: 4% and 1%
Population Mitochondria Different-Phenotype (%) [1]: 17% and 26%
Population Mitotic Cells (%) [1]: 51% and 43%
Population Normal (%) [1]: 89%
Population Pyknosed Nuclei (%) [1]: 10% and 15%
Population Tubulin-Different-Phenotype (%) [1]: 65% and 71%
Total Cell Count [1]: 695 and 654
Population Apoptotic (%) [2]: 46% and 58%
Population Fragmented Nuclei (%) [2]: 2% and 3%
Population Healthy Nuclei (%) [2]: 75% and 82%
Population Hoechst High Intensity Objects (%) [2]: 9%
Population Membrane Permeable-Phenotype (%) [2]: 0% and 1%
Population Mitochondria Different-Phenotype (%) [2]: 54% and 51%
Population Mitotic Cells (%) [2]: 53% and 41%
Population Normal (%) [2]: 90%
Population Pyknosed Nuclei (%) [2]: 22% and 14%
Population Tubulin-Different-Phenotype (%) [2]: 88% and 87%
Total Cell Count [2]: 336 and 358
Population Apoptotic (%) [3]: 40% and 54%
Population Fragmented Nuclei (%) [3]: 7% and 5%
Population Healthy Nuclei (%) [3]: 86% and 83%
Population Hoechst High Intensity Objects (%) [3]: 12% and 10%
Population Membrane Permeable-Phenotype (%) [3]: 2% and 1%
Population Mitochondria Different-Phenotype (%) [3]: 4% and 10%
Population Mitotic Cells (%) [3]: 59% and 45%
Population Normal (%) [3]: 87% and 89%
Population Pyknosed Nuclei (%) [3]: 6% and 10%
Population Tubulin-Different-Phenotype (%) [3]: 37% and 44%
Total Cell Count [3]: 1173 and 987
Population Apoptotic (%) [4]: 46% and 45%
Population Fragmented Nuclei (%) [4]: 4%
Population Healthy Nuclei (%) [4]: 82% and 76%
Population Hoechst High Intensity Objects (%) [4]: 9% and 10%
Population Membrane Permeable-Phenotype (%) [4]: 1%
Population Mitochondria Different-Phenotype (%) [4]: 41% and 44%
Population Mitotic Cells (%) [4]: 53% and 54%
Population Normal (%) [4]: 90% and 89%
Population Pyknosed Nuclei (%) [4]: 13% and 19%
Population Tubulin-Different-Phenotype (%) [4]: 79% and 86%
Total Cell Count [4]: 379 and 373
Population Apoptotic (%) [5]: 13% and 26%
Population Fragmented Nuclei (%) [5]: 15% and 9%
Population Healthy Nuclei (%) [5]: 81% and 85%
Population Hoechst High Intensity Objects (%) [5]: 11%
Population Membrane Permeable-Phenotype (%) [5]: 7% and 2%
Population Mitochondria Different-Phenotype (%) [5]: 0% and 2%
Population Mitotic Cells (%) [5]: 86% and 73%
Population Normal (%) [5]: 88%
Population Pyknosed Nuclei (%) [5]: 2% and 4%
Population Tubulin-Different-Phenotype (%) [5]: 22% and 30%
Total Cell Count [5]: 2777 and 1879
Population Apoptotic (%) [6]: 55% and 40%
Population Fragmented Nuclei (%) [6]: 6% and 4%
Population Healthy Nuclei (%) [6]: 87% and 83%
Population Hoechst High Intensity Objects (%) [6]: 13% and 9%
Population Membrane Permeable-Phenotype (%) [6]: 2% and 3%
Population Mitochondria Different-Phenotype (%) [6]: 18% and 21%
Population Mitotic Cells (%) [6]: 44% and 59%
Population Normal (%) [6]: 86% and 90%
Population Pyknosed Nuclei (%) [6]: 6% and 11%
Population Tubulin-Different-Phenotype (%) [6]: 74% and 82%
Total Cell Count [6]: 527 and 510

Reference: ChEMBL document CHEMBL5303300, “EUbOPEN Chemogenomics Library - Multiplex” (2023)
